Experimental data as given in ChEMBL document CHEMBL4011629, “New Disubstituted Quindoline Derivatives Inhibiting Burkitt's Lymphoma Cell Proliferation by Impeding c-MYC Transcription” (J Med Chem, 2017).
Calls of active or inactive are those of the source. The calls are words filed in the database; no cut-off is given here.

Assays:
[1] = Stabilization of c-Myc Pu27 G-quadruplex DNA (unknown origin) assessed as induction of parallel G-quadruplex formation in absence of K+ ions by CD spectroscopic analysis
[2] = Binding affinity to 5'-FAM labeled c-Myc Pu27 G-quadruplex DNA (unknown origin) in presence of K+ ions by MST analysis
Summary of the method: (§1)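 The DNA was annealed at 95 °C for 5 min, slowly cooled and held at 4 °C overnight. Ligand was run as a 12-point series, 0–20 μM for Pu27 and up to 200 μM for duplex. MST was measured, and KD was fitted to a Hill model from three replicates.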

[3] = test system: Raji; experiment: Antiproliferative activity against human Raji cells after 48 hrs by MTT assay; assay type: functional, cell-based
Summary of the method: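 RAJI cells were seeded at 5 × 10^3 cells per well and treated for 48 h, with a DMSO-matched control. MTT at 0.5 mg/mL was added for 4 h at 37 °C, followed by overnight lysis at 37 °C and absorbance at 570 nm. Each assay was done in triplicate. IC50 came from the dose-dependent percentage survival versus the control.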

[4] = Stabilization of 5'-FAM/3'-TAMRA labeled c-Myc Pu22 G-quadruplex DNA (unknown origin) assessed as change in melting temperature at 2 uM by FRET assay
Summary of the method: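 FRET melting of FAM/TAMRA-labelled FPu22T (0.2 μM) in 10 mM Tris-HCl pH 7.4 with 2 mM KCl, ligand 2 μM, in a real-time PCR machine. Excitation 470 nm, emission 530 nm, read every 1 °C from 37 to 99 °C after 30 s hold at each step; ΔTm versus probe alone.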

[5] = Selectivity ratio of Kd for 5'-FAM labeled duplex DNA (unknown origin) to Kd for 5'-FAM labeled c-Myc Pu27 G-quadruplex DNA (unknown origin)
Summary of the method: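 MST binding: FAM-Pu27 or FAM-duplex oligo at 10 μM in 10 mM Tris-HCl pH 7.4 with 150 mM KCl, annealed 95 °C 5 min, slow-cooled, held 4 °C overnight. Ligand titrated as a 12-point series, 0–20 μM for G4 or up to 200 μM for duplex. KD fitted with Hill model; three replicates.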

[6] = Stabilization of c-Myc Pu27 G-quadruplex DNA (unknown origin) assessed as induction of parallel G-quadruplex formation in absence of K+ ions by CD spectroscopic analysis
Summary of the method: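 CD spectra: Pu27 at 5 μM in 10 mM Tris-HCl pH 7.4 without or with 100 mM KCl, annealed 95 °C 5 min, slow-cooled, kept at 4 °C overnight, with ligand. Scanned 230–400 in a 4 mm quartz cuvette, 1 nm bandwidth and step, 0.5 s/point; buffer baseline subtracted.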

[7] = Binding affinity to 5'-FAM labeled duplex DNA (unknown origin) by MST analysis
Summary of the method: as §1

[8] = organism: Homo sapiens; experiment: Effect on c-Myc DNA translocated chromosome product in human CA46 cells assessed as decrease in amplification of exon-2 at 1 uM after 12 hrs by RT-PCR method; assay type: cell-based
Summary of the method: (§2)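 Cells treated 12 h with compound at various concentrations, untreated cells as control. Total RNA (2 μg) reverse-transcribed with oligo dT18 and M-MLV (42 °C 1 h). c-MYC exons 1 and 2, NM23-H2 and β-actin amplified by real-time PCR, products checked on 1% agarose gel. Three independent repeats, mean ± SEM, two-tailed unpaired t test versus untreated.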

[9] = Inhibition of NM23-H2 binding to 5'-FAM labeled c-Myc Pu27 G-quadruplex DNA (unknown origin) at 10 uM preincubated for 1 hr followed by NM23-H2 addition by electrophoretic mobility shift assay relative to control
Summary of the method: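 Annealed labeled Pu27 (1.5 μM) preincubated 1 h at 25 °C with 10 μM ligand or 5% DMSO. Recombinant His-tagged NM23-H2 (0.5 μM, E. coli BL21, nickel-purified) then added for 1 h at 37 °C. Complexes resolved on 5% native polyacrylamide gel in 0.5× TBE at 4 °C. Inhibition taken as loss of complex band intensity versus no-compound band set at 100%. Run three times.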

[10] = organism: Homo sapiens; experiment: Effect on c-Myc DNA translocated chromosome product in human Raji cells assessed as decrease in amplification of exon-2 at 1 uM after 12 hrs by RT-PCR method; assay type: cell-based
Summary of the method: as §2

[11] = organism: Homo sapiens; experiment: Stabilization of c-Myc G-quadruplex DNA in human Raji cells assessed as decrease in amplification of exon-1 at 1 uM after 12 hrs by RT-PCR method; assay type: cell-based
Summary of the method: as §2

[12] = organism: Homo sapiens; experiment: Stabilization of c-Myc G-quadruplex DNA in human CA46 cells assessed as decrease in amplification of exon-1 at 1 uM after 12 hrs by RT-PCR method; assay type: cell-based
Summary of the method: as §2

Structure (SMILES) | Activity [1] | Kd [2] [nM] | IC50 [3] [nM] | ΔTm [4] [°C] | Selectivity ratio [5] | Activity [6] | Activity [7] | Activity [2] | Activity [8] | inhibition [9] | Activity [10] | Activity [4] | Activity [11] | Activity [12]
CN(C)CCCNc1c2ccccc2nc2c1oc1c(OCCN(C)C)cccc12 | Active | 1300 to 4900 | 1000 to 4000 | 18.6 | 2.5 to 10.1 | Active | – | – | – | – | – | – | – | –
CCN(CC)CCNC(=O)COc1ccc2oc3c(NCCN(CC)CC)c4ccccc4[n+](C)c3c2c1 | Active | 800 | – | 13.5 to 36.7 | – | Active | Active | – | – | – | – | – | – | –
CCN(CC)CCCNC(=O)COc1ccc2oc3c(NCCCN(CC)CC)c4ccccc4[n+](C)c3c2c1 | Active | 700 | – | 13.5 to 36.7 | – | Active | Active | – | – | – | – | – | – | –
CN(C)CCNc1c2ccccc2[n+](C)c2c1oc1ccc(OCC[N+](C)(C)C)cc12 | Active | – | – | 33.1 to 36.7 | – | Active | Active | Active | – | – | – | – | – | –
CN(C)CCCCNC(=O)COc1ccc2oc3c(NCCCCN(C)C)c4ccccc4[n+](C)c3c2c1 | Active | – | – | 13.5 to 36.7 | – | Active | Active | Active | – | – | – | – | – | –
CN(C)CCNC(=O)COc1ccc2oc3c(NCCN(C)C)c4ccccc4[n+](C)c3c2c1 | Active | – | – | 13.5 to 36.7 | – | Active | Active | Active | – | – | – | – | – | –
CN(C)CCCNc1c2ccccc2[n+](C)c2c1oc1ccc(OCC[N+](C)(C)C)cc12 | Active | – | – | 33.1 to 36.7 | – | Active | Active | Active | – | – | – | – | – | –
CN(C)CCCNC(=O)COc1ccc2oc3c(NCCCN(C)C)c4ccccc4nc3c2c1 | Active | – | 1000 to 4000 | 21.2 | 2.9 to 9.7 | Active | – | Active | – | – | – | – | – | –
C[n+]1c2ccccc2c(NCCCN2CCCCC2)c2oc3ccc(OCC(=O)NCCCN4CCCCC4)cc3c21 | Active | – | – | 35.2 | – | Active | Active | Active | – | – | – | – | – | –
CCN(CC)CCNC(=O)COc1ccc2oc3c(NCCN(CC)CC)c4ccccc4nc3c2c1 | Active | – | 1000 to 4000 | 13.5 to 36.7 | 2.9 to 9.7 | Active | – | Active | – | – | – | – | – | –
CN(C)CCNc1c2ccccc2nc2c1oc1ccc(OCCN(C)C)cc12 | Active | 1300 to 4900 | 1000 to 4000 | 13.5 to 36.7 | 2.5 to 10.1 | Active | – | – | – | – | – | – | – | –
CN(C)CCCNc1c2ccccc2nc2c1oc1c(OCCCN(C)C)cccc12 | Active | 1300 to 4900 | 1000 to 4000 | 13.5 | 2.5 to 10.1 | Active | – | – | – | – | – | – | – | –
CN(C)CCCNc1c2ccccc2[n+](C)c2c1oc1ccc(OCC3CC[N+](C)(C)CC3)cc12 | Active | – | – | 33.1 to 36.7 | – | Active | Active | Active | – | – | – | – | – | –
CN(C)CCCNc1c2ccccc2[n+](C)c2c1oc1ccc(OCCC[N+](C)(C)C)cc12 | Active | – | – | 33.1 to 36.7 | – | Active | Active | Active | – | – | – | – | – | –
CN(C)CCNC(=O)COc1ccc2oc3c(NCCN(C)C)c4ccccc4nc3c2c1 | Active | – | 1000 to 4000 | 13.5 to 36.7 | 2.9 to 9.7 | Active | – | Active | – | – | – | – | – | –
CN(C)CCCNc1c2ccccc2nc2c1[nH]c1ccccc12 | – | 7800 | – | – | 1.02 | – | – | – | Active | Active | Active | Active | Active | Active
CN(C)CCCNc1c2ccccc2nc2c1oc1cc(OCCN(C)C)ccc12 | Active | 1300 to 4900 | 1000 to 4000 | 22.1 to 25.2 | 2.5 to 10.1 | Active | – | – | – | – | – | – | – | –
O=C(COc1ccc2oc3c(NCCN4CCCCC4)c4ccccc4nc3c2c1)NCCN1CCCCC1 | Active | – | 1000 to 4000 | 13.5 to 36.7 | 2.9 to 9.7 | Active | – | Active | – | – | – | – | – | –
CN(C)CCCNC(=O)COc1ccc2oc3c(NCCCN(C)C)c4ccccc4[n+](C)c3c2c1 | Active | – | – | 35.6 | – | Active | Active | Active | – | – | – | – | – | –
CN(C)CCCNc1c2ccccc2nc2c1oc1ccc(OCCCN(C)C)cc12 | Active | 1300 to 4900 | 1000 to 4000 | 22.1 to 25.2 | 2.5 to 10.1 | Active | – | – | – | – | – | – | – | –
CCN(CC)CCCNC(=O)COc1ccc2oc3c(NCCCN(CC)CC)c4ccccc4nc3c2c1 | Active | – | 1000 to 4000 | 13.5 to 36.7 | 2.9 to 9.7 | Active | – | Active | – | – | – | – | – | –
CN(C)CCCNc1c2ccccc2nc2c1oc1cc(OCCCN(C)C)ccc12 | Active | 1300 to 4900 | 1000 to 4000 | 22.1 to 25.2 | 2.5 to 10.1 | Active | – | – | – | – | – | – | – | –
C[n+]1c2ccccc2c(NCCN2CCCCC2)c2oc3ccc(OCC(=O)NCCN4CCCCC4)cc3c21 | Active | – | – | 30 | – | Active | Active | Active | – | – | – | – | – | –
C[n+]1c2ccccc2c(NCCCN2CCOCC2)c2oc3ccc(OCC(=O)NCCCN4CCOCC4)cc3c21 | Active | – | – | 36.1 | – | Active | Active | Active | – | – | – | – | – | –
CN1CCN(CCNC(=O)COc2ccc3oc4c(NCCN5CCN(C)CC5)c5ccccc5[n+](C)c4c3c2)CC1 | Active | – | – | 13.5 to 36.7 | – | Active | Active | Active | – | – | – | – | – | –
CN(C)CCCNc1c2ccccc2nc2c1oc1ccc(OCCN(C)C)cc12 | Active | 1300 to 4900 | 1000 to 4000 | 22.1 to 25.2 | 2.5 to 10.1 | Active | – | – | – | – | – | – | – | –
C[n+]1c2ccccc2c(NCCN2CCOCC2)c2oc3ccc(OCC(=O)NCCN4CCOCC4)cc3c21 | Active | – | – | 28.4 | – | Active | Active | Active | – | – | – | – | – | –
